Kir21 inh – blocks the mouse Kir2.1 inward-rectifier potassium channel | P35561 | HEK293-Kir2.1, FluxOR thallium flux fluorescence; active compounds read low | B-score at 10 µM | 310,000 compounds, 0.85% hits | AID 1672;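 active means fluorescence ratio B-score at or below minus 3 SD of library scores, with starting-brightness B-score within 2 SD, cut at about -4.2 in these data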;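 further: channel flux triggered by added potassium and thallium sulfate stimulus; B-score of peak minus minimum fluorescence over baseline after thallium stimulus; more negative B-score means stronger Kir2.1 block with less thallium influx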
Target sequence (P35561 whole entry, looked up): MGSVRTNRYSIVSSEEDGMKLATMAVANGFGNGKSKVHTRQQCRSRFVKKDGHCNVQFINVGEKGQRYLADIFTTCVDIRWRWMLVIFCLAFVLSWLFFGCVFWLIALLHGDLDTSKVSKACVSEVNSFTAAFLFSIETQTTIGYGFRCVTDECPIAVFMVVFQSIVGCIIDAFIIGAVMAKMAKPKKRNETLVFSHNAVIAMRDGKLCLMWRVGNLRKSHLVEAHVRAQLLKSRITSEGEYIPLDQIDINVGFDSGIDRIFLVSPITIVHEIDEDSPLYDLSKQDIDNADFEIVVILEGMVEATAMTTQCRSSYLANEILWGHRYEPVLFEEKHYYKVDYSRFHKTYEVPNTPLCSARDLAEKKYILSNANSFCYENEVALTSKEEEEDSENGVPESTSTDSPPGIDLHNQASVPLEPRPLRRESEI
hERG protect – compounds protecting human hERG from proarrhythmic drug block; Q12809; CHO-hERG, FluxOR thallium flux, dofetilide IC70 present; activation (rescue from dofetilide block), less the hit threshold, % at 10 µM; 310,000 compounds, 0.51% hits; AID 1511;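 active means activation above the mean of controls blocked by dofetilide plus 5 SD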;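 further: thallium influx through hERG after potassium depolarization seen as dye fluorescence rise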
KCNQ1 block – blocks the human KCNQ1 potassium channel | P51787 | CHO-K1 KCNQ1, FluxOR thallium flux fluorescence; active compounds read high | B-score at 10 µM | 310,000 compounds, 1.3% hits;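 active means compounds whose thallium flux B-score, printed positive for inhibition, exceeds three library SD while starting fluorescence stays within three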;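 further: channel opened by potassium depolarization with thallium stimulus after 20 min compound exposure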
KCNK9 inh – blocks the human KCNK9 two-pore domain potassium channel | AID 488922 | HEK293 KCNK9, FluxOR thallium flux fluorescence; active compounds read low | 310,000 compounds, 1.2% hits | B-score at 10 µM;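 active means ratio B-score over 3 SD below the library mean, with starting fluorescence within 5 SD of its mean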;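 further: negative B-score means less thallium flux so channel inhibition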
Target sequence (Q9NPC2 whole entry, looked up, the tested form may be a part): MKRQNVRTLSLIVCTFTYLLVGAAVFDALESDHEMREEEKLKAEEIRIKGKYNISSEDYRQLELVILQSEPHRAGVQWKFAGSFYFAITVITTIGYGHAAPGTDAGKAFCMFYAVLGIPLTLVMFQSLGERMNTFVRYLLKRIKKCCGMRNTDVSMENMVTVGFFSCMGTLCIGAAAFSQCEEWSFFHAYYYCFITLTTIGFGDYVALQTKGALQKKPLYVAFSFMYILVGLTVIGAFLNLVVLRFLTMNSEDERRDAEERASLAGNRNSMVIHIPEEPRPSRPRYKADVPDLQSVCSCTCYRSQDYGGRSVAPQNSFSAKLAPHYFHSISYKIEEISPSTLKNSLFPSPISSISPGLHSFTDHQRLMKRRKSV
KCNK3 block – human KCNK3 channel inhibition, primary screen. AID 602410. 340,000 compounds, 0.84% hits. CHO-KCNK3 thallium flux, FluxOR fluorescence; active compounds read low. O14649. B-score at 10 µM;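 active means B-score under library mean minus 4 SD, starting fluorescence ratio at most library mean plus 5 SD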;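 further: more negative B-score means stronger inhibition of thallium flux through KCNK3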
KCNQ1 act – potentiators or activators of human KCNQ1 potassium channel | P51787 | CHO-K1 KCNQ1, thallium flux FluxOR fluorescence; active compounds read high | B-score at 10 µM | 310,000 compounds, 0.35% hits | AID 2648;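 active means fluorescence ratio B-score, a plate-corrected score, at least three library SD, with initial intensity B-score within 5 SD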
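Assay system: stable KCNQ1 CHO-K1 line; medium: assay buffer, equal DMSO in all wells; timing: 90 min dye loading and 20 min compound exposure, both at room temperature; technique: kinetic FluxOR thallium fluorescence, 10-s 1-Hz baseline, 110-s post-stimulus read; read-out basis: B score of baseline-normalized fluorescence ratio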
KCNK9 block conf – human KCNK9 inhibitor confirmation. shares compounds with KCNK9 inh. inhibition, % at 10 µM. 4,900 compounds, 43% hits. HEK293 KCNK9 cells, FluxOR thallium flux fluorescence;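 active means thallium signal inhibited by more than 5 SD of the compound-free buffer control wells, on both duplicate plates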
Kir2-1 spec – mouse Kir2.1 off-target activity of KCNK9 modulators. shares compounds with KCNK9 inh. Kir2.1 cells, FluxOR thallium flux fluorescence. inhibition, % at 10 µM. 4,900 compounds, 4% hits;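 active means thallium signal drop more than 5 SD beyond the mean of the no-compound control wells, seen in both duplicate plates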;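 further: signal is fluorescence rise after thallium addition divided by baseline fluorescence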
HEK293 Tl ctr – second counter-screen for KCNK9 modulators: effect in non-induced cells | 4,900 compounds, 40% hits | inhibition, % at 10 µM | shares compounds with KCNK9 inh | non-induced KCNK9-HEK293, FluxOR thallium flux;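 active means thallium signal drop beyond 5 SD of the untreated control mean, on both duplicate plates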
Hits are given with their value; 0 = inactive; - = no result shown. An excerpt weighted towards active compounds, which were near 3.7% of everything screened.

SMILES | Kir21 inh | hERG protect | KCNQ1 block | KCNK9 inh | KCNK3 block | KCNQ1 act | KCNK9 block conf | Kir2-1 spec | HEK293 Tl ctr
Cc1nc(C(=O)N2CCCC(Nc3ccc(C)c(C)c3)C2)cs1 (stereo unspecified) | 0 | 0 | 0 | 0 | 0 | 0 | - | - | -
COc1ccc(C(=O)Oc2ccc3ccc(=O)oc3c2)cc1 | 0 | 0 | 0 | -13 | 0 | 0 | 64% | 0 | 27%
O=C(CCc1ccc(CCC(=O)c2cccs2)s1)c1cccs1 | 0 | 0 | 0 | -11 | 0 | 0 | 57% | 0 | 38%
Cc1noc(C)c1COc1cccc(C(=O)OC(C)C#N)c1 (stereo unspecified) | 0 | 0 | 0 | 0 | 0 | 0 | - | - | -
O/N=C/c1cc(Br)ccc1OCc1ccc(F)cc1 | 0 | 0 | 0 | 0 | 0 | 0 | - | - | -
O=C(O)CCNC(=O)c1ccc(Br)o1 | 0 | 0 | 0 | 0 | 0 | 0 | - | - | -
CSc1cccc(NC(=S)N2CCC(N(C)C3CCCC3)CC2)c1 | 0 | 0 | 0 | 0 | 0 | 0 | - | - | -
COc1cccc2[nH]c(C(=O)NCc3ccccc3)cc12 | 0 | 0 | 0 | 0 | 0 | 0 | - | - | -
O=C(NCc1ccncc1)Nc1cccc(Cl)c1 | 0 | 0 | 0 | 0 | 0 | 0 | - | - | -
COc1ccccc1N=c1oc2cc(O)ccc2cc1C(N)=O | 0 | 0 | 0 | 0 | 0 | 0 | - | - | -
COc1cc(OC)cc(-c2nnc(NC(=O)Cc3ccc(F)cc3)o2)c1 | 0 | 0 | 0 | 0 | 0 | 0 | - | - | -
CCOC(=O)c1nc(Nc2cc(Cl)ccc2OC)c2ccccc2n1 | 0 | 0 | 0 | -13 | 0 | 0 | 46% | 0 | 0
c1ccc(Cn2nnc3c(NCc4ccc5c(c4)OCO5)nc(C4CC4)nc32)cc1 | 0 | 0 | 0 | 0 | 0 | 0 | - | - | -
COC(C(=O)N/N=C(\C)c1ccc(C)cc1)c1ccccc1 (stereo unspecified) | 0 | 0 | 0 | 0 | 0 | 0 | - | - | -
Cc1ccc(CN2C(=O)C(Cc3ccccc3)Nc3ncnc(N4CCCCC4)c32)cc1 (stereo unspecified) | 0 | 0 | 0 | -13.7 | 0 | 0 | 64.5% | 0 | 38.0%
Fc1ccccc1-c1nc(-c2ccc(Cl)cc2)no1 | 0 | 0 | 0 | 0 | 0 | 0 | - | - | -
Cc1cc(C(=O)CCC(=O)N2CCN(c3ccccc3F)CC2)c(C)s1 | 0 | 0 | 0 | 0 | 0 | 0 | 0 | 0 | 0
CC(C(=O)NC(=O)NC1CCCCC1)N1CCN(C(c2ccccc2)c2ccccc2)CC1 (stereo unspecified) | 0 | 0 | 0 | 0 | 0 | 0 | 0 | 0 | 0
c1ccc(C(c2nnnn2Cc2ccco2)N2CCN(c3nc4ccccc4s3)CC2)cc1 (stereo unspecified) | 0 | 0 | 0 | -8.2 | 0 | 0 | 42% | 0 | 28%
COc1cccc(/C=C/C(=O)Nc2ccc3nc4n(c(=O)c3c2)CCCC4)c1OC | 0 | 0 | 0 | 0 | 0 | 0 | - | - | -
CC1=CC(c2ccc(Cl)cc2)n2nc(NC(=O)c3ccccc3)nc2N1 (stereo unspecified) | 0 | 0 | 0 | 0 | 0 | 0 | - | - | -
CCC1=NN2C(=N)/C(=C\c3cccn3-c3ccc(C)c(C)c3)C(=O)N=C2S1 | 0 | 0 | 0 | 0 | 0 | 0 | - | - | -
O=C1OC(=O)c2cc([N+](=O)[O-])ccc21 | - | - | - | - | 0 | - | - | - | -
CC[n+]1c(/C=C(\C)SC)sc2ccccc21 | 0 | 0 | 0 | 0 | 0 | 0 | - | - | -
Cn1c2ccccc2c(=O)c2cc(C#Cc3cccc(N)c3)ccc21 | - | - | - | - | 0 | - | - | - | -
SMILES | Kir21 inh | hERG protect | KCNQ1 block | KCNK9 inh | KCNK3 block | KCNQ1 act | KCNK9 block conf | Kir2-1 spec | HEK293 Tl ctr
O=C1NC[C@H](Cc2ccccc2)N(CC2CCN(CCC34CC5CC(CC(C5)C3)C4)CC2)C1=O | - | - | - | - | 0 | - | - | - | -
CC1CCCCN1C(=O)c1ccc(C(=O)N2CCCCC2C)cc1 (stereo unspecified) | 0 | 0 | 0 | 0 | 0 | 0 | - | - | -
COc1ccc(/C=C2\SC(=S)N(NS(=O)(=O)c3ccccc3)C2=O)c(OC)c1 | 0 | 0 | 0 | 0 | 0 | 19 | 0 | 0 | 0
Cn1c(C(=O)Nc2ccc3c(c2)OCCO3)cc2sccc21 | 0 | 0 | 0 | 0 | 0 | 0 | - | - | -
O=S(=O)(Cc1ccc(Cl)cc1)NCc1ccc2c(c1)OCO2 | 0 | 0 | 0 | 0 | 0 | 0 | - | - | -
COc1ccc(NC(=O)c2cc(-c3cc(OC)c(OC)c(OC)c3)nc3ccccc23)cc1OC | 0 | 0 | 0 | 0 | 0 | 0 | - | - | -
Cc1ncc(CO)c(/C=N/NC(=O)c2ccccc2Br)c1O | 0 | 0 | 0 | 0 | 0 | 0 | - | - | -
Cc1cccc(-n2c(C)cc(/C=N\NC(=O)c3ccco3)c2C)c1 | 0 | 0 | 0 | 0 | 0 | 0 | - | - | -
CCOC(=O)Cn1c(S(=O)(=O)Cc2ccc(F)cc2)nc(-c2ccccc2)c1-c1ccccc1 | 0 | 0 | 0 | -9.1 | 0 | 0 | 34% | 0 | 39%
CCCCC(c1nnnn1Cc1ccco1)N1CCN(c2nc3ccccc3s2)CC1 (stereo unspecified) | 0 | 0 | 0 | -16 | 0 | 0 | 48% | 0 | 33%
COc1ccc(NC(=O)CSc2nc3ccccc3nc2N2CCCC2)cc1 | 0 | 0 | 0 | 0 | 0 | 0 | 0 | 0 | 0
O=S(=O)(Nc1ccccc1)C1CCCCC1 | - | - | - | - | 0 | - | - | - | -
CCOC(=O)/C(C#N)=C\c1ccc(CC)s1 | 0 | 0 | 0 | 0 | 0 | 0 | - | - | -
CCc1nnc(NC(=O)CCC(=O)N2CCC(Cc3ccccc3)CC2)s1 | 0 | 0 | 0 | 0 | 0 | 0 | - | - | -
O=C(C=Cc1cccs1)c1ccc(Cl)s1 | - | - | - | - | 0 | - | - | - | -
COc1cc(OC)c2ccc(=O)oc2c1C(CCN1CCN(c2ccccc2)CC1)c1ccc(N(C)C)cc1 (stereo unspecified) | 0 | 0 | 0 | 0 | 0 | 0 | 0 | 0 | 0
O=C(COC(=O)CCC(=O)c1ccc(F)cc1)Nc1cccc(S(=O)(=O)N2CCCC2)c1 | 0 | 0 | 0 | 0 | 0 | 0 | 0 | 0 | 0

Source: PubChem BioAssay (Johns Hopkins Ion Channel Center)
